Experimental data published in ChEMBL document CHEMBL4842372, “Discovery of ARD-2585 as an Exceptionally Potent and Orally Active PROTAC Degrader of Androgen Receptor for the Treatment of Advanced Prostate Cancer” (J Med Chem, 2021).
Active and inactive are the calls of the source. The calls are words filed in the database; no cut-off is given here.

Legend:
[1] = Drug distribution in tumor of CB17:SCID mouse xenografted with human VCaP cells at 20 mg/kg, po measured at 1 hrs by LCMS analysis; format: ADME, organism-based, Neoplasm; details: read-out: Drug uptake
Outline: (§1)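 Tumor-bearing male CB17 SCID mice (VCaP xenografts) given one 20 mg/kg oral dose in 100% PEG200, three mice per time point; plasma, tumor, liver, kidney, prostate and heart taken at 1, 6 and 24 h; tissues homogenised in water/acetonitrile, protein precipitated with cold acetonitrile, drug quantified by LC–MS/MS; ratios are tissue over plasma level.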

[2] = system: LNCaP; test: Growth inhibition of human LNCaP cells carrying AR T878A mutant assessed as cell viability by WST-8 assay; format: functional, cell-based
[3] = molecular target: T1, Protein cereblon/Androgen receptor (Homo sapiens, UniProt P10275+Q96SW2); test: Protac activity at CRBN/AR in human 22Rv1 cells assessed as reduction in AR protein level at 30 nM after 24 hrs by Western blot analysis relative to control; format: cell-based
T1 sequence (P10275 whole entry, looked up): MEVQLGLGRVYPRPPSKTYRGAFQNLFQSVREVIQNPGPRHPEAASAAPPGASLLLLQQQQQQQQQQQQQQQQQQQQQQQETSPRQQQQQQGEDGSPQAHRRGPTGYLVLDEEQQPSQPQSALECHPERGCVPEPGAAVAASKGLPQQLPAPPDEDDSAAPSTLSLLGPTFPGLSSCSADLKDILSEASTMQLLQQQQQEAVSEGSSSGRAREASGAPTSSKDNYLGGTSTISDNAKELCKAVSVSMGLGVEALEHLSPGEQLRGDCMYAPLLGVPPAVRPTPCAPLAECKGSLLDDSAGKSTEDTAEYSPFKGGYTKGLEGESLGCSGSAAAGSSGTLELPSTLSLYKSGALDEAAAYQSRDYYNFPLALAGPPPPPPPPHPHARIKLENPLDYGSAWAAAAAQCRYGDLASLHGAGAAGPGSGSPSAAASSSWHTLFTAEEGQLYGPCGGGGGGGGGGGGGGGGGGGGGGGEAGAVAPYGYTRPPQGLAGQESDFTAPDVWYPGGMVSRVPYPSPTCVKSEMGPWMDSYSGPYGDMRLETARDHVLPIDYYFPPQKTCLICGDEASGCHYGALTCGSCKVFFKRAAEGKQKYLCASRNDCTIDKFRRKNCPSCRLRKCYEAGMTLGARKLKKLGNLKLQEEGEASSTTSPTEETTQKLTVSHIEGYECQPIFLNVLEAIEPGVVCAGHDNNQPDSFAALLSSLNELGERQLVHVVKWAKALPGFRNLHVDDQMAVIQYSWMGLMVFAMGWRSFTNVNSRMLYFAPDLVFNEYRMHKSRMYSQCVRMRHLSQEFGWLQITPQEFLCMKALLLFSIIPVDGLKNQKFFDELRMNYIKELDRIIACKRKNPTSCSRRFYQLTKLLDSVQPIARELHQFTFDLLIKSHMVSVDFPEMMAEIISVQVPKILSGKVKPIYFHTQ
T1 sequence (Q96SW2 whole entry, looked up): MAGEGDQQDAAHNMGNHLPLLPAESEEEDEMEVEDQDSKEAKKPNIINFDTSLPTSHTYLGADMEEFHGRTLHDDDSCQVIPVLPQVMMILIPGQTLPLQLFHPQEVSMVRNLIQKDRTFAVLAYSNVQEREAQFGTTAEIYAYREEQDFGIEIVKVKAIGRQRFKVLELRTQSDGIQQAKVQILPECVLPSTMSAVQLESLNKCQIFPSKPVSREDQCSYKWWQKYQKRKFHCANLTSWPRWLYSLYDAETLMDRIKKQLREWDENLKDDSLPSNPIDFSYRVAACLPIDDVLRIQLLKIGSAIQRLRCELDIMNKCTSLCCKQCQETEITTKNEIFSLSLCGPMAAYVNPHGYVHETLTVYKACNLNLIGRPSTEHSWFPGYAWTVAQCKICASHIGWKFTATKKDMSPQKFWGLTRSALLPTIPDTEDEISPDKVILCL
Outline: (§2)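 Western blot of AR after 24 h exposure to a concentration series in ATCC-derived cells, all with 10% FBS at 37 °C and 5% CO2: LNCaP and 22Rv1 in RPMI1640, VCaP in DMEM with Glutamax, MDA-PCa-2b in F-12K. Lysis in RIPA with protease and phosphatase inhibitors, then 4–12% SDS-PAGE and PVDF transfer. Band minus background is normalised to GAPDH.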

[4] = Drug distribution in CB17:SCID mouse xenografted with human VCaP cells assessed as liver to plasma ratio at 20 mg/kg, po measured at 1 hrs by LCMS analysis; format: ADME, organism-based; outline: as §1
[5] = system: VCaP; test: Potency index, ratio of ARV-110 IC50 to compound IC50 for reduction in AR degradation human VCaP cells after 24 hrs by Western blot analysis; format: functional
[6] = Drug distribution in tumor of CB17:SCID mouse xenografted with human VCaP cells at 20 mg/kg, po measured at 24 hrs by LCMS analysis; format: ADME, organism-based, Neoplasm; details: read-out: Drug uptake; outline: as §1
[7] = Drug distribution in liver of CB17:SCID mouse xenografted with human VCaP cells at 20 mg/kg, po measured at 24 hrs by LCMS analysis; format: ADME, organism-based; details: read-out: Drug uptake; outline: as §1
[8] = system: Protein cereblon/Androgen receptor (Homo sapiens), P10275+Q96SW2 [T878A]; test: Protac activity at CRBN/AR T878A mutant in human LNCaP cells assessed as reduction in AR protein level at 3 nM after 24 hrs by Western blot analysis relative to control; format: cell-based; outline: as §2
[9] = molecular target: T1, Protein cereblon/Androgen receptor; test: Protac activity at CRBN/AR in human 22Rv1 cells assessed as reduction in AR protein level at 0.1 nM after 24 hrs by Western blot analysis relative to control; format: cell-based; outline: as §2
[10] = Drug distribution in kidney of CB17:SCID mouse xenografted with human VCaP cells at 20 mg/kg, po measured at 6 hrs by LCMS analysis; format: ADME, organism-based; details: read-out: Drug uptake; outline: as §1
[11] = Drug distribution in plasma of CB17:SCID mouse xenografted with human VCaP cells at 20 mg/kg, po measured at 1 hrs by LCMS analysis; format: ADME, organism-based; outline: as §1
[12] = Drug distribution in heart of CB17:SCID mouse xenografted with human VCaP cells at 20 mg/kg, po measured at 6 hrs by LCMS analysis; format: ADME, organism-based; details: read-out: Drug uptake; outline: as §1
[13] = Drug distribution in CB17:SCID mouse xenografted with human VCaP cells assessed as heart to plasma ratio at 20 mg/kg, po measured at 1 hrs by LCMS analysis; format: ADME, organism-based; outline: as §1
[14] = system: VCaP; test: Antitumor activity against human VCaP cells xenografted in CB17:SCID mouse assessed as reduction in AR protein level in tumor at 10 mg/kg, po for 3 days measured at 24 hrs by Western blot analysis; format: functional; details: 72 h, time 3 day
Outline: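 Male CB17 SCID mice bearing subcutaneous VCaP tumors (5 × 10^6 cells in Matrigel); dosed by oral gavage in 100% PEG200 at 10 mg/kg daily for 3 days; tumors harvested 3, 6 and 24 h post-dose, lysed in RIPA, Western blot for AR with GAPDH loading control, bands quantified by densitometry relative to loading control.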

[15] = system: Protein cereblon/Androgen receptor (Homo sapiens), P10275+Q96SW2 [T878A]; test: Protac activity at CRBN/AR T878A mutant in human LNCaP cells assessed as reduction in AR protein level at 100 nM after 3 hrs in presence of MG-132 by Western blot analysis
[16] = Drug distribution in CB17:SCID mouse xenografted with human VCaP cells assessed as liver to plasma ratio at 20 mg/kg, po measured at 24 hrs by LCMS analysis; format: ADME, organism-based; outline: as §1
[17] = system: Protein cereblon/Androgen receptor (Homo sapiens), P10275+Q96SW2 [T878A]; test: Protac activity at CRBN/AR T878A mutant in human LNCaP cells assessed as reduction in AR protein level at 100 nM after 3 hrs in presence of N-((1r,4r)-4-((3-chloro-4-cyanophenyl)(methyl)amino)cyclohexyl)-4-(4-methylpiperazin-1-yl)benzamide by Western blot analysis
[18] = Drug distribution in CB17:SCID mouse xenografted with human VCaP cells assessed as heart to plasma ratio at 20 mg/kg, po measured at 6 hrs by LCMS analysis; format: ADME, organism-based; outline: as §1
[19] = Drug distribution in kidney of CB17:SCID mouse xenografted with human VCaP cells at 20 mg/kg, po measured at 1 hrs by LCMS analysis; format: ADME, organism-based; details: read-out: Drug uptake; outline: as §1
[20] = molecular target: T1, Protein cereblon/Androgen receptor; test: Protac activity at CRBN/AR in human VCaP cells assessed as reduction in AR protein level at 100 nM after 3 hrs in presence of thalidomide by Western blot analysis
[21] = system: Protein cereblon/Androgen receptor (Homo sapiens), P10275+Q96SW2 [T878A]; test: Protac activity at CRBN/AR T878A mutant in human LNCaP cells assessed as reduction in AR protein level at 100 nM after 3 hrs in presence of MLN4924 by Western blot analysis
[22] = Potency index, ratio of ARV-110 IC50 to compound IC50 for reduction in AR degradation human MDA-PCa-2b cells after 24 hrs by Western blot analysis relative to control; format: functional
[23] = Drug distribution in CB17:SCID mouse xenografted with human VCaP cells assessed as tumor to plasma ratio at 20 mg/kg, po measured at 1 hrs by LCMS analysis; format: ADME, organism-based; outline: as §1
[24] = Drug distribution in CB17:SCID mouse xenografted with human VCaP cells assessed as kidney to plasma ratio at 20 mg/kg, po measured at 6 hrs by LCMS analysis; format: ADME, organism-based; outline: as §1
[25] = Drug distribution in tumor of CB17:SCID mouse xenografted with human VCaP cells at 20 mg/kg, po measured at 6 hrs by LCMS analysis; format: ADME, organism-based, Neoplasm; details: read-out: Drug uptake; outline: as §1
[26] = Drug distribution in CB17:SCID mouse xenografted with human VCaP cells assessed as prostate gland to plasma ratio at 20 mg/kg, po measured at 1 hrs by LCMS analysis; format: ADME, organism-based; outline: as §1

**Q.** With `CN(c1ccc(C#N)c(Cl)c1)[C@H]1CC[C@H](NC(=O)c2ccc(N3CCN(C4CN(c5ccc6c(c5)C(=O)N(C5CCC(=O)NC5=O)C6=O)C4)CC3)cc2)CC1` (stereo partly specified) as the compound, how does the concentration at 1 h [1] read?
**A.** 47 ng/g

**Q.** And the IC50 [2]?
**A.** 16.2 nM

**Q.** And the inhibition [3]?
**A.** 80%

**Q.** What about the Kp at 1 h [4] of the same compound?
**A.** 37.7

**Q.** What about the Ratio [5] of the same compound?
**A.** 30

**Q.** And the concentration at 24 h [6]?
**A.** 301 ng/g

**Q.** What about the concentration at 24 h [7] of the same compound?
**A.** 6870 ng/g

**Q.** And the inhibition [8]?
**A.** 80%

**Q.** What about the inhibition [9] of the same compound?
**A.** > 80%

**Q.** And the concentration at 6 h [10]?
**A.** 661 ng/g

**Q.** What about the concentration at 1 h [11] of the same compound?
**A.** 70 ng/mL

**Q.** And the concentration at 6 h [12]?
**A.** 339 ng/g

**Q.** And the Kp at 1 h [13]?
**A.** 3

**Q.** What about the inhibition in vivo at 10 mg/kg [14] of the same compound?
**A.** 78%

**Q.** What about the Activity [15] of the same compound?
**A.** inactive

**Q.** What about the Kp at 24 h [16] of the same compound?
**A.** 32.1

**Q.** What about the Activity [17] of the same compound?
**A.** inactive

**Q.** And the Kp at 6 h [18]?
**A.** 2.5

**Q.** And the concentration at 1 h [19]?
**A.** 437 ng/g

**Q.** And the Activity [20]?
**A.** inactive

**Q.** What about the Activity [21] of the same compound?
**A.** inactive

**Q.** And the Ratio [22]?
**A.** 1000

**Q.** What about the Kp at 1 h [23] of the same compound?
**A.** 0.7

**Q.** And the Kp at 6 h [24]?
**A.** 4.9

**Q.** And the concentration at 6 h [25]?
**A.** 201 ng/g

**Q.** What about the Kp at 1 h [26] of the same compound?
**A.** 0.4
